Measured values as given in ChEMBL document CHEMBL3232904, “Discovery of novel quinoline carboxylic acid series as DGAT1 inhibitors” (Bioorg Med Chem Lett, 2014).
≈ marks a conversion by molar mass, not a printed value.

Legend:
[1] = AUC in rat at 10 mg/kg, po; type: ADME, organism-based; design: dose 10 mg/kg, route oral; conditions: plasma
[2] = target: T1, Diacylglycerol O-acyltransferase 1 (Mus musculus, UniProt Q9Z2A7); test: Inhibition of mouse DGAT1
T1 sequence (Q9Z2A7 whole entry): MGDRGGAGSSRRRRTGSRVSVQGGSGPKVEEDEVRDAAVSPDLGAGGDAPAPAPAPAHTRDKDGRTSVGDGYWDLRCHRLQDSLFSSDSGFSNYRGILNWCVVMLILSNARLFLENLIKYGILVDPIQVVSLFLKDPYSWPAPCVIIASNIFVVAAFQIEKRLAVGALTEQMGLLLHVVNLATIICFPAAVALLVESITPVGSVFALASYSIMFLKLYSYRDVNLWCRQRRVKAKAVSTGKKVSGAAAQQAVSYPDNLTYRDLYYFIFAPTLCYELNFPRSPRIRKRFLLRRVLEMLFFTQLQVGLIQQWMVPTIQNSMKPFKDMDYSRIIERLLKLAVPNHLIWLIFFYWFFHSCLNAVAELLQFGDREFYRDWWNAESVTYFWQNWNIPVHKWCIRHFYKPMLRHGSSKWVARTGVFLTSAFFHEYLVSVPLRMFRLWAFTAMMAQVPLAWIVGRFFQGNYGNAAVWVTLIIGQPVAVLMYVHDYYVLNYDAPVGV
Procedure, shortened: (§1)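 IC50 values are the average of at least two independent determinations.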

Mus musculus [3] = test: Reduction of postprandial plasma triglyceride level in C57BL/6J mouse at 10 mg/kg, po administered 15 mins prior to corn oil bolus challenge measured after 2 hrs relative to vehicle-treated control; type: functional; design: scale not given: the % may be the effect or the level left
Procedure, shortened: (§2)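 Vehicle is 20% hydroxypropyl-β-cyclodextrin; compound or vehicle is given 15 min before time 0. Mice receive a 0.25 mL corn oil bolus at time 0. Terminal blood is taken by heart puncture at 120 min. Plasma TG is measured by an enzymatic colorimetric kit with absorbance read at 600 nm. Values are the mean ± SEM from eight studies, as % reduction versus vehicle.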

[4] = Half life in rat at 10 mg/kg, po; type: ADME, organism-based; design: dose 10 mg/kg, route oral; conditions: in vivo
[5] = Solubility of the compound; type: physicochemical
[6] = Plasma protein binding in rat; type: ADME, cell-free; conditions: read-out: PPB (converted)
[7] = Clearance in rat hepatocytes assessed per million cells; type: ADME, cell-based, Hepatocyte; conditions: read-out: CLH
[8] = Oral bioavailability in rat at 10 mg/kg; type: ADME, organism-based; conditions: in vivo
[9] = Drug degradation in human plasma at 25 degC after 12 hrs; type: ADME, cell-free; conditions: read-out: Drug degradation
[10] = Clearance in human hepatocytes assessed per million cells; type: ADME, cell-based, Hepatocyte; conditions: read-out: CLH
[11] = Permeability across human Caco2 cells; type: ADME, cell-based; conditions: Caco-2, read-out: permeability
[12] = target: T2, Diacylglycerol O-acyltransferase 1 (Homo sapiens, UniProt O75907); test: Inhibition of human DGAT1
T2 sequence (O75907 whole entry): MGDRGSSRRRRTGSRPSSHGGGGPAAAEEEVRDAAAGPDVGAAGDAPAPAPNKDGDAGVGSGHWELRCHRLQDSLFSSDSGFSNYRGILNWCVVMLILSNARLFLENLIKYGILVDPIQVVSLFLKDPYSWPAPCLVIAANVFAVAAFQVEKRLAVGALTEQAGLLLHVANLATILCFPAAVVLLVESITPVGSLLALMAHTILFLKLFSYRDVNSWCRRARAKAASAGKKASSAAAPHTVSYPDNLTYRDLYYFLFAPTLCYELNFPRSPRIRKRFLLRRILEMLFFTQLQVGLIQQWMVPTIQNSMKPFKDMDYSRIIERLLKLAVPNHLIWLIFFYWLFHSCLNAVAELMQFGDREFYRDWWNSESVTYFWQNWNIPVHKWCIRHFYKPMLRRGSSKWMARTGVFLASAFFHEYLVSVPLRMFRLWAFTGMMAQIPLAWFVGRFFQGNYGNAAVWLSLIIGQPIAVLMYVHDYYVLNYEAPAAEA

[13] = target: T3, Sterol O-acyltransferase 1 (Homo sapiens, UniProt P35610); test: Inhibition of human ACAT1; procedure, shortened: as §1
T3 sequence (P35610 whole entry): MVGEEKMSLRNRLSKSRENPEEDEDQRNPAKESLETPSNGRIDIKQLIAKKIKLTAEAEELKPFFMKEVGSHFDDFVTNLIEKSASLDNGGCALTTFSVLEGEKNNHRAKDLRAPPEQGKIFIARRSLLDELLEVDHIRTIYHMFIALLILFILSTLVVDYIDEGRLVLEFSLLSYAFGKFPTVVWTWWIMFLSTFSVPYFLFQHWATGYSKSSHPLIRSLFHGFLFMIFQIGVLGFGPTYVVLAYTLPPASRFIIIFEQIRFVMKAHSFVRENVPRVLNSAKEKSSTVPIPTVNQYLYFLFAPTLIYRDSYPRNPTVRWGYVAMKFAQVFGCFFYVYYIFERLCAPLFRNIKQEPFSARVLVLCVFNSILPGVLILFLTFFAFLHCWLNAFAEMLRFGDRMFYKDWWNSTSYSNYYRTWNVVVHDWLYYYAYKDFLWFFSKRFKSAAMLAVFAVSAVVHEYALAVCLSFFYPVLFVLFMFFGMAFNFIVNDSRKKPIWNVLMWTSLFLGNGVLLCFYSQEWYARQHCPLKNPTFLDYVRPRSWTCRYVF

[14] = target: T4, Diacylglycerol O-acyltransferase 2 (Homo sapiens, UniProt Q96PD7); test: Inhibition of human DGAT2
T4 sequence (Q96PD7 whole entry): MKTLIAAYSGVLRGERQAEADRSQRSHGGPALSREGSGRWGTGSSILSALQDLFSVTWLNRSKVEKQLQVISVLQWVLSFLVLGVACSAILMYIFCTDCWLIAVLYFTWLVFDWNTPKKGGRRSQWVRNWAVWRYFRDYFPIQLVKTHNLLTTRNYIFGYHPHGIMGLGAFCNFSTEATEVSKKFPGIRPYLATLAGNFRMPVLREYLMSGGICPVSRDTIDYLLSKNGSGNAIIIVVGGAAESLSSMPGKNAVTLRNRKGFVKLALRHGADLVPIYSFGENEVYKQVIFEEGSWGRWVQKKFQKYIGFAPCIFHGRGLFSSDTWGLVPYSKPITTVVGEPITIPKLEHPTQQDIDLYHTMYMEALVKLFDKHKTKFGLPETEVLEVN

[15] = target: T5, Sterol O-acyltransferase 2 (Homo sapiens, UniProt O75908); test: Inhibition of human ACAT2; procedure, shortened: as §1
T5 sequence (O75908 whole entry): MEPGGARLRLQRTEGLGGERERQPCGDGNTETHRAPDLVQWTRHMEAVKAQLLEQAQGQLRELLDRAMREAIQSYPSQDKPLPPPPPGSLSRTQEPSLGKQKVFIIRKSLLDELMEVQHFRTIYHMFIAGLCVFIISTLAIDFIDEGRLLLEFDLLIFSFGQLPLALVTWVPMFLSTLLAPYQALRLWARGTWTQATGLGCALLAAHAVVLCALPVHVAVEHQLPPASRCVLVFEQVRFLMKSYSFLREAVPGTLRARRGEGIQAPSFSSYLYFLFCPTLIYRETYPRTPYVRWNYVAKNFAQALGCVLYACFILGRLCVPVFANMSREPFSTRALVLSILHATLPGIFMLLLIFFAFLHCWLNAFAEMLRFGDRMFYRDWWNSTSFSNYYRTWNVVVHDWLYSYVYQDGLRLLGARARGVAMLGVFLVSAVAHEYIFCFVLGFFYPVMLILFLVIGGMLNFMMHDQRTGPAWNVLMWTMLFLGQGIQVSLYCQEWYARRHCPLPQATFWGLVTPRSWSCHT

Plasma [16] = test: Metabolic stability in rat plasma at 25 degC; type: ADME, cell-free
Plasma [17] = test: Metabolic stability in human plasma at 25 degC; type: ADME, cell-free
Mus musculus [18] = test: Reduction of postprandial plasma triglyceride level in C57BL/6J mouse at 3 mg/kg, po administered 15 mins prior to corn oil bolus challenge measured after 2 hrs relative to vehicle-treated control; type: functional; design: scale not given: the % may be the effect or the level left; procedure, shortened: as §2
Plasma [19] = test: Metabolic stability in mouse plasma at 25 degC; type: ADME, cell-free
[20] = Solubility of the compound at pH 7; type: physicochemical; conditions: buffer
[21] = Metabolic stability in human plasma assessed as compound recovery at 25 degC after 6 days; type: ADME, cell-free; conditions: read-out: Drug recovery
CYP1A1 = target: T6, CYP1A1 (Homo sapiens, UniProt P04798); test: Induction of CYP1A1 (unknown origin) at 30 uM; type: ADME; conditions: read-out: FC
T6 sequence (P04798 whole entry): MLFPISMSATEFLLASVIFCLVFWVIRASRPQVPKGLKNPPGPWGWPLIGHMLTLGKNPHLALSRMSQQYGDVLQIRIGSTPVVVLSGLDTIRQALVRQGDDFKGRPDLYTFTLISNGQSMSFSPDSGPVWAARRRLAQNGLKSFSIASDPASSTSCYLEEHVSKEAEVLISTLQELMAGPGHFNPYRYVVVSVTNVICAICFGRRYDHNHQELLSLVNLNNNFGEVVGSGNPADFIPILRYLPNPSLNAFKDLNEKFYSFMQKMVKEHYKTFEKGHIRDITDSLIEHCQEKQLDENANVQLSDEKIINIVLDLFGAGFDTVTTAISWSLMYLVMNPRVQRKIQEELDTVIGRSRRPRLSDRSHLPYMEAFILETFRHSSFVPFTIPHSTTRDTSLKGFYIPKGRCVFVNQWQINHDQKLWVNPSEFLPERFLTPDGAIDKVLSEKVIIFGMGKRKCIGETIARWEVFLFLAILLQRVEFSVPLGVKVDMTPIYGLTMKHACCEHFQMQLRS

| Structure (SMILES) | AUC [1] | IC50 [2] | Activity (Mus musculus [3]) | IC50 [12] | other results |
| --- | --- | --- | --- | --- | --- |
| O=C(O)C[C@H]1CC[C@H](c2ccc(-c3ccc4c(c3)CCCN4C(=O)Nc3ccccc3)cc2)CC1 | 79 µM·h | 84 nM | -15% |  |  |
| O=C(O)C[C@H]1CC[C@H](c2ccc(-c3ccc4c(c3)CCN4C(=O)Nc3ccccc3)cc2)CC1 | 17 µM·h | 69 nM | -13% |  | half-life [4]: 3 h; solubility [5]: 50 µM (≈ 22.7 µg/mL); fraction unbound [6]: 0.002; hepatocyte CLint [7]: 13 µL/min/1e6 cells; bioavailability [8]: > 90%; metabolised at 12 h [9]: 20%; hepatocyte CLint [10]: 3 µL/min/1e6 cells; Papp [11]: 17 ×10⁻⁶ cm/s |
| O=C(O)C[C@H]1CC[C@H](c2ccc(-c3ccc4c(C(=O)Nc5ccccc5)ccnc4c3)cc2)CC1 | 5 µM·h | 23 nM | -85% | 41 nM | solubility [5]: 50 µM (≈ 23.2 µg/mL); IC50 [13]: 4170 nM; Papp [11]: 54.2 ×10⁻⁶ cm/s |
| O=C(O)C[C@H]1CC[C@H](c2ccc(-c3ccc4c(ccn4C(=O)Nc4ccccc4)c3)cc2)CC1 |  |  | -45% | 37 nM | metabolised at 12 h [9]: 40%; IC50 [14]: > 50000 nM; IC50 [15]: 3000 nM |
| O=C(O)C[C@H]1CC[C@H](c2ccc(-c3ccc4c(c3)NCCN4C(=O)Nc3ccccc3)cc2)CC1 |  | 4820 nM |  |  |  |
| CC(C)c1cccc(NC(=O)c2ccnc3cc(-c4ccc([C@H]5CC[C@H](CC(=O)O)CC5)cc4)ccc23)c1 | 0.03 µM·h | 23 nM |  |  | Stability (Plasma [16]): 12 h; Stability (Plasma [17]): 12 h; Activity (Mus musculus [18]): -76%; Stability (Plasma [19]): 12 h |
| O=C(O)C[C@H]1CC[C@H](c2ccc(-c3ccc4c(C(=O)Nc5ccccc5)c[nH]c4c3)cc2)CC1 | 1.3 µM·h | 284 nM | 23% |  |  |
| O=C(O)C[C@H]1CC[C@H](c2ccc(-c3ccc4oc(Nc5ccccc5)nc4c3)cc2)CC1 |  | 3840 nM |  |  |  |
| Cc1cc(C(=O)Nc2ccccc2)c2ccc(-c3ccc(OCC(C)(C)C(=O)O)nc3)cc2n1 | 34 µM·h | 69 nM |  |  | Activity (Mus musculus [18]): -91%; IC50 [15]: 1550 nM |
| O=C(O)C[C@H]1CC[C@H](c2ccc(-c3ccc4nc(Nc5ccccc5)ncc4c3)cc2)CC1 |  | > 10000 nM |  |  |  |
| Cc1cc(C(=O)Nc2ccccc2)c2ccc(-c3ccc(OCC(C)(C)C(=O)O)[n+]([O-])c3)cc2n1 |  | 23 nM |  | 122 nM | Activity (Mus musculus [18]): -40%; IC50 [15]: 13300 nM |
| O=C(O)C[C@H]1CC[C@H](c2ccc(-c3ccc4c(C(=O)Nc5ccccc5)cccc4c3)cc2)CC1 |  | 8 nM | 0% |  | solubility [20]: 10 µM (≈ 4.64 µg/mL) |
| O=C(O)C[C@H]1CC[C@H](c2ccc(-c3ccc4nc(C(=O)Nc5ccccc5)[nH]c4c3)cc2)CC1 |  | > 5000 nM |  |  |  |
| CN1CCN(C(=O)Nc2ccccc2)c2ccc(-c3ccc([C@H]4CC[C@H](CC(=O)O)CC4)cc3)cc2C1 |  | > 10000 nM |  | > 10000 nM |  |
| O=C(O)C[C@H]1CC[C@H](c2ccc(-c3ccc4cc(C(=O)Nc5ccccc5)[nH]c4c3)cc2)CC1 |  | 1090 nM |  |  |  |
| O=C(O)C[C@H]1CC[C@H](c2ccc(-c3ccc4c(c3)OCCN4C(=O)Nc3ccccc3)cc2)CC1 | 58 µM·h | 40 nM | -52% | 65 nM | half-life [4]: 4 h; solubility [5]: 100 µM (≈ 47.1 µg/mL); fraction unbound [6]: 0.002; hepatocyte CLint [7]: 9 µL/min/1e6 cells; remaining at 144 h [21]: 80%; hepatocyte CLint [10]: 11 µL/min/1e6 cells; Papp [11]: 44.8 ×10⁻⁶ cm/s; fold induction at 30 µM (CYP1A1): 10; IC50 [14]: > 10000 nM; IC50 [15]: 9700 nM |
| Cc1cc(C(=O)NCCCCCc2ccccc2)c2ccc(-c3ccc([C@H]4CC[C@H](CC(=O)O)CC4)cc3)cc2n1 | 10 µM·h | 1.4 nM |  |  | Activity (Mus musculus [18]): -58% |
| O=C(O)C[C@H]1CC[C@H](c2ccc(-c3ccc4c(c3)C(=O)CCN4C(=O)Nc3ccccc3)cc2)CC1 |  | 1670 nM |  | > 10000 nM |  |
